In article PMC4955361 (Bioorganic & medicinal chemistry letters, 2016):
Values belong to the compound of their own block, whether it stands above or below them.

What was measured:
rats = details: by potentiation of receptor activation by endogenous acetylcholine; cited from earlier work
[1] = Intrinsic clearance in rat hepatic microsomes; assay type: in vitro ADME; details: predicted hepatic clearance from in vitro intrinsic clearance
[2] = Intrinsic clearance in human hepatic microsomes; assay type: in vitro ADME; details: predicted hepatic clearance from in vitro intrinsic clearance
[3] = Metabolite identification; assay type: in vitro ADME; details: human hepatic microsomes, NADPH-dependent
[4] = Metabolite identification; assay type: in vitro ADME; details: rat hepatic microsomes, NADPH-dependent
CYP450 = CYP450 inhibition profile; assay type: in vitro ADME; details: in words
M3 = M3 (Homo sapiens, UniProt P20309); assay: Muscarinic receptor subtype selectivity, M3; assay type: cell-based; details: antagonist
M5 [5] = molecular target: T1, M5 (Homo sapiens, UniProt P08912); assay: Muscarinic receptor subtype selectivity, M5; assay type: cell-based; details: for potency at M5 relative to M4: antagonist; for selectivity versus M5: data not shown
T1 sequence (P08912 1-532): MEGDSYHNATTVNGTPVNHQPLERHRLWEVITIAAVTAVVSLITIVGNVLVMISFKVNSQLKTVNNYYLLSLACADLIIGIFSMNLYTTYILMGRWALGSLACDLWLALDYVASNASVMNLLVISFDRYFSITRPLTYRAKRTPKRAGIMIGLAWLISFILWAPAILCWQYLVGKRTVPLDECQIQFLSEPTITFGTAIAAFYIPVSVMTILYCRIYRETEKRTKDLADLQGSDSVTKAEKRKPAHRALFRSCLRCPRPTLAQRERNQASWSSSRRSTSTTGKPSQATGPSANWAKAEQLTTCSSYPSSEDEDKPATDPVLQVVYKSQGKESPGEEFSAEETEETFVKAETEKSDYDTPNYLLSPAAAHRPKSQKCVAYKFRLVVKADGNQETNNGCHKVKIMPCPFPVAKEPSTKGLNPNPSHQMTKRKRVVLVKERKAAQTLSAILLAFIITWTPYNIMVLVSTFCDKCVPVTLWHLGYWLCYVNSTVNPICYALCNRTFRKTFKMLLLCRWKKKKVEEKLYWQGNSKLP

M1 [6] = molecular target: T2, M1 (Homo sapiens, UniProt P11229); assay: Muscarinic receptor subtype selectivity, M1; assay type: cell-based; details: for potency at M1 relative to M4: antagonist; for selectivity versus M1: data not shown
T2 sequence (P11229 1-460): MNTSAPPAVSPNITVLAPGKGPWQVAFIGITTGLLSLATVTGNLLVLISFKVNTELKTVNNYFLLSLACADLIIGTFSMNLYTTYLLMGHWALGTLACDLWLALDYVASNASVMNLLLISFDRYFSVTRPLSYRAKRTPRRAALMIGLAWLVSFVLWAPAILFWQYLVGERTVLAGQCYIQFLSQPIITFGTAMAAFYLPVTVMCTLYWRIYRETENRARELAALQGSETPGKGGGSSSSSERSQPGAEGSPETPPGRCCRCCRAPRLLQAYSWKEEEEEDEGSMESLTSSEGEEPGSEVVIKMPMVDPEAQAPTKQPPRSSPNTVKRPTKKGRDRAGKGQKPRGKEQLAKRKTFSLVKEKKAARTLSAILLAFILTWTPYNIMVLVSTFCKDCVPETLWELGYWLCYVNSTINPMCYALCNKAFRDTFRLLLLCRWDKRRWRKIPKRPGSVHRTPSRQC

M2 = molecular target: T3, M2 (Homo sapiens, UniProt P08172); assay: Muscarinic receptor subtype selectivity, M2; assay type: cell-based; details: antagonist
T3 sequence (P08172 1-466): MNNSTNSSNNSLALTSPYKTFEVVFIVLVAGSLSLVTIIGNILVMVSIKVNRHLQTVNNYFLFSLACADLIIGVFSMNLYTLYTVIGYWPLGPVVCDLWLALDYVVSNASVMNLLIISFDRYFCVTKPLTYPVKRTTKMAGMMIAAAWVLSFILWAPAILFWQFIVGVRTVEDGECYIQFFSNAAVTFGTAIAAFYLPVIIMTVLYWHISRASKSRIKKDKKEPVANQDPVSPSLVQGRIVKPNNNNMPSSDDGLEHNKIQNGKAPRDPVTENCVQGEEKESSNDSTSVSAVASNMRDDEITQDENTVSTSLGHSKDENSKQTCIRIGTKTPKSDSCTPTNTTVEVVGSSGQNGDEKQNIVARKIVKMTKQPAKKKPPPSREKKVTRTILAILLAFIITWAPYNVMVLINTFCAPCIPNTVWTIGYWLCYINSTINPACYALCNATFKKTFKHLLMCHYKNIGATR

M1 [7] = molecular target: T2, M1; assay: Built-in HTS counterscreen, human M1; assay type: cell-based
[8] = Rat brain:plasma distribution; assay type: in vivo; details: in words
M5 [9] = molecular target: T1, M5; assay: Built-in HTS counterscreen, human M5; assay type: cell-based
human M4 = molecular target: T4, human M4 (Homo sapiens, UniProt P08173); assay type: cell-based; details: read-out: % ACh Max ± SEM
T4 sequence (P08173 1-479): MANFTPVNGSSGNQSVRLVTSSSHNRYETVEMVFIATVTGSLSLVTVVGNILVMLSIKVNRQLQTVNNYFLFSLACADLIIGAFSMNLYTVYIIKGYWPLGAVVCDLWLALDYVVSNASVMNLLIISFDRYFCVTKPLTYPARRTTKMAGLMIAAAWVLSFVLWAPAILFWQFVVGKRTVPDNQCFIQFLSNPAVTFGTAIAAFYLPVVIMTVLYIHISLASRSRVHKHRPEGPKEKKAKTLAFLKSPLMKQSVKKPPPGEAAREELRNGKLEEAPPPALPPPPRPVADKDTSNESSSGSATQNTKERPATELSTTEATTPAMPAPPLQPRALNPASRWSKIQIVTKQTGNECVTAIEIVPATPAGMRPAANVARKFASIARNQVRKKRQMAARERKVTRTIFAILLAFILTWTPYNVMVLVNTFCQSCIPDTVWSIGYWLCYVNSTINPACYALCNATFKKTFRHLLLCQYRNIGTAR
Summary of the method: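 Functional Ca2+ mobilization read-out in CHO cells co-expressing human M4 and the chimeric G protein Gqi5. Test compound is applied with a fixed ~EC20 concentration of acetylcholine. PAM potency is reported as EC50/pEC50 and efficacy as % of the acetylcholine maximum. Values are means of at least three independent determinations.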

rodent = details: cited from earlier work

M3, sequence (P20309 whole entry): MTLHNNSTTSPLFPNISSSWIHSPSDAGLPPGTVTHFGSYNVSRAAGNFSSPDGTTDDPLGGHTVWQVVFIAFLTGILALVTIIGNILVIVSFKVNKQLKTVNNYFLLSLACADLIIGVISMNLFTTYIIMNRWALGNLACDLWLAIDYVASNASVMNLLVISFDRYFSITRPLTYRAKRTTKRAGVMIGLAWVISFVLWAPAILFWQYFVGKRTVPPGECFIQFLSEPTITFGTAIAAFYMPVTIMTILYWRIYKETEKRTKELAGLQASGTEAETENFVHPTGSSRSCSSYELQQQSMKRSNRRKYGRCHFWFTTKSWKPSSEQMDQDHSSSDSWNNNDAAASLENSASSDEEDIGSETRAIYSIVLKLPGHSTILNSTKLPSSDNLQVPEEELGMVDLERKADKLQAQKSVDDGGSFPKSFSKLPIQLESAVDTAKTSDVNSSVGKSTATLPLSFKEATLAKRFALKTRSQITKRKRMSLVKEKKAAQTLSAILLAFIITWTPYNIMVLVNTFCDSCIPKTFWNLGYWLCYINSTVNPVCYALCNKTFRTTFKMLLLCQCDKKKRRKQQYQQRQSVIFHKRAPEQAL

Compound: COc1ccc(CNC(=O)c2sc3nc(C)cc(C)c3c2N)cc1 [VU0152100]
antipsychotic-like activity in rats (rats): displayed antipsychotic-like activity

Compound: CCCN(c1ccc(C)nc1)C1CCN(c2ncnc3sc(C)c(C)c23)CC1 [compound 19]
CYP450 inhibition profile (CYP450): acceptable | potency at M3 relative to M4 (M3): similarly potent | potency at M5 relative to M4 (M5 [5]): similarly potent | potency at M1 relative to M4 (M1 [6]): similarly potent | potency at M2 relative to M4 (M2): similarly potent

Compound: Cc1sc2ncnc(N3CCC(C(=O)Nc4ccc(S(C)(=O)=O)cc4)CC3)c2c1C [10e]
selectivity versus M5 (M5 [5]): retaining selectivity | selectivity versus M1 (M1 [6]): retaining selectivity

Compound: Cc1sc2ncnc(N3CCC(C(=O)Nc4cc(Cl)ccc4Cl)CC3)c2c1C [10h]
selectivity versus M5 (M5 [5]): retaining selectivity | selectivity versus M1 (M1 [6]): retaining selectivity

Compound: Cc1sc2ncnc(N3CCC(C(=O)Nc4ccc(F)cc4Cl)CC3)c2c1C [10g]
selectivity versus M5 (M5 [5]): retaining selectivity | selectivity versus M1 (M1 [6]): retaining selectivity

Compound: Cc1sc2ncnc(N3CCC(C(=O)Nc4ccc(S(N)(=O)=O)cc4)CC3)c2c1C [compound 5]
activity on human M1 (M1 [7]): inactive | CNS penetration [8]: not CNS penetrant | activity on human M5 (M5 [9]): inactive | Emax (human M4): 91 ± 4%

Compound: CCCCN(c1ccc(C)nc1)C1CCN(c2ncnc3sc(C)c(C)c23)CC1 [compound 20]
CYP450 inhibition profile (CYP450): acceptable | potency at M3 relative to M4 (M3): similarly potent | potency at M5 relative to M4 (M5 [5]): similarly potent | potency at M1 relative to M4 (M1 [6]): similarly potent | potency at M2 relative to M4 (M2): similarly potent

Compound: Cc1nnc2sc(C(=O)NCc3ccc(S(=O)(=O)C(F)(F)F)cc3)c(N)c2c1C [VU0467154]
in vivo efficacy in rodent antipsychotic and cognition models (rodent): robust in vivo efficacy

The next lines start with results.

predicted CLhep, rat [1]: 68 mL/min/kg | predicted CLhep, human [2]: 14 mL/min/kg
Compound: Cc1sc2ncnc(N3CCC(C(=O)N4CC[C@H](F)C4)CC3)c2c1C [11b]

predicted CLhep, rat [1]: 68 mL/min/kg | predicted CLhep, human [2]: 20 mL/min/kg | major pathway of metabolism in rat [4]: hydroxylation of the 5,6-dimethyl moiety
Compound: Cc1ccc(OC2CCN(c3ncnc4sc(C)c(C)c34)CC2)cn1 [14b]
major metabolic route in human [3]: heteroatom (likely the thiophene sulfur) oxidation

predicted CLhep, rat [1]: 67 mL/min/kg | predicted CLhep, human [2]: 16 mL/min/kg
Compound: Cc1sc2ncnc(N3CCC(C(=O)N4CCCC4)CC3)c2c1C [11a]

predicted CLhep, rat [1]: 50 mL/min/kg | predicted CLhep, human [2]: 12 mL/min/kg
Compound: Cc1ccc(OC2CCN(c3ncnc4ccc(F)cc34)CC2)cn1 [17b]
